Bioassay records deposited in PubChem BioAssay by several laboratories.
Tb MetRS inh: T. brucei MetRS inhibitors, primary screen, biochemical, luminescence; methionyl-tRNA synthetase (Trypanosoma brucei brucei); purified T. brucei MetRS, ATP depletion, Kinase-Glo luminescence; inhibition, % at 11.9 µM; 0.4% of 360,000 active; AID 624268, 2012;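 active = inhibition above a per-plate cutoff of the control wells' mean inhibition plus 3 SD, cut at about 5.5% in these data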;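 also: 0% = DMSO wells median and 100% = median of wells with control inhibitor compound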
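Measured by: Kinase-Glo luciferase luminescence reporting remaining unconsumed ATP. Material: purified T. brucei MetRS enzyme. Doses: 11.9 µM compound single dose, 0.9% DMSO. Medium: HEPES buffer containing pyrophosphatase, BSA, spermine, DTT. Times: 15 min preincubation, 2 h reaction, all 25 °C. Reagent: methionine, ATP and bulk E. coli tRNA.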
EBV gp42 inh: Epstein-Barr virus gp42 inhibitors, primary screen, biochemical, uHTS, fluorescence polarization | Fluorescence polarization binding assay, mP read-out | inhibition, % (tested at 21.74 µM) | 0.42% of 220,000 active; in the data active = inhibition above about 50%
Target sequence (Q1HVG2 whole entry, looked up): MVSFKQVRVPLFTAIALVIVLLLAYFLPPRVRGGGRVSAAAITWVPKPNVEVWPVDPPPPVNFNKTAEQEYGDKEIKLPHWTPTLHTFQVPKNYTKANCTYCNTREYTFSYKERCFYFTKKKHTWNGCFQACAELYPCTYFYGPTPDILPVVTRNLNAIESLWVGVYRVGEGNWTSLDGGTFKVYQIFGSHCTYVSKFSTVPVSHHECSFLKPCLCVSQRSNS
WT yeast gro inh: growth inhibition of WT strain, primary screen, mitochondrial fusion inhibitor project, WT and mutant strains, chemical genetic; 2.1% of 190,000 active; mitochondrial fusion phenotypic screen; inhibition, % at 10 µM; in the data active = inhibition above about 58%; tested in S. cerevisiae
MPTP inh: mitochondrial permeability transition pore inhibitors, primary screen, biochemical, isolated mouse mitochondria, absorbance; Ca2+ swelling absorbance, 30 min; inhibition, % at 10 µM; 1.4% of 360,000 active; AID 602449, 2012;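 active = inhibition of 50% or more, scaled per plate between neutral and stimulator controls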;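 also: 0% = DMSO wells given calcium and 100% = 1 mM EGTA wells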
NR3A LBD binder: binders of NR3A ligand-binding domain, primary screen, biophysical, differential scanning fluorimetry, uHTS; Glutamate receptor ionotropic, NMDA 3A (GRIN3A) ligand-binding domain; NR3A LBD differential scanning fluorimetry, Tm shift; 0% = protein alone, 100% = glycine-bound protein; Tm shift relative to glycine control, % at 25 µM; 2.5% of 340,000 active;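 active = melting temperature shift of at least 10% of the positive control shift, at one fixed dose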
CHOP inhibitor: inhibitors of CHOP promoter induction, primary screen, cell-based, unfolded protein response, luciferase reporter; CHO-K1 CHOP-promoter luciferase, tunicamycin-induced, 15-18 h; inhibition, % at 10 µM; 3.8% of 220,000 active; AID 2732, 2010;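 active = compounds that reduced the stress-induced luciferase reporter signal by more than about 70% of percent inhibition, limit read from the data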;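 also: 0% = tunicamycin plus vehicle and 100% = wells without tunicamycin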
CHOP confirm: retest of CHOP induction inhibitors, confirmation, cell-based. shares compounds with CHOP inhibitor. CHO-CHOP promoter luciferase reporter, tunicamycin-induced, luminescence. inhibition, % at 10 µM. 45% of 2,100 active;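 active = mean of three repeat readings of reporter signal inhibition above a set limit, cut at about 70% in these data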;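 also: 0% = tunicamycin plus vehicle and 100% = wells lacking tunicamycin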
Rh123 counter: fluorescence retest of MPTP screen hits in isolated mitochondria, single concentration. shares compounds with MPTP inh. membrane potential, Rhodamine 123 fluorescence. inhibition, % at 10 µM. 78% of 5,000 active. AID 624504, 2012; in the data active = inhibition above about 22%;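 also: 0% = DMSO vehicle and 100% = positive control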
MPTP abs DR: mitochondrial permeability transition pore inhibitors, dose response, biochemical, absorbance, uHTS hits; isolated mitochondria swelling; IC50, µM; 58% of 780 active; shares compounds with MPTP inh; AID 651561, 2012; in the data active = IC50 below about 20 µM
MPTP counter DR: fluorescent counter-screen in isolated mitochondria, dose response, counter-screen for MPTP inhibitor project, biochemical, fluorescence, uHTS hits; isolated mitochondria counterscreen, fluorescence read-out; shares compounds with MPTP inh; 49% of 780 active; IC50, µM; in the data active = IC50 below about 80 µM
* = called active by the depositor; / = not tested or not shown. Hits are enriched below; roughly 6.4% of the tested compounds scored in any of these assays.

SMILES | Tb MetRS inh | EBV gp42 inh | WT yeast gro inh | MPTP inh | NR3A LBD binder | CHOP inhibitor | CHOP confirm | Rh123 counter | others
Cc1ccccc1S(=O)(=O)N(C)C[C@H]1OCc2cnnn2CCCC(=O)N([C@@H](C)CO)C[C@H]1C | -1 | / | / | 0 | / | / | / | /
Fc1ccc(-c2nn(-c3ccccc3)cc2CNCc2ccccc2)cc1 | 0 | 11 | 83 | 91* | -8 | 101* | 123* | -10 | MPTP abs DR=4.7*;MPTP counter DR=43*
CCN=C1S/C(=C\c2cc(OCC)c(O)cc2Br)C(=O)N1CC | -1 | -10 | -3 | 67* | 5 | 108* | 37 | 71*
COc1cc(NC(=O)c2ccc(F)cc2)ccc1NC(=O)c1cc2ccccc2o1 | 0 | / | / | 0 | 4 | / | / | /
COc1ccc(-c2nnc(SCc3nnc(-c4ccccc4)o3)n2-c2ccccc2)cc1 | -1 | -26 | 5 | 9 | -2 | 35 | / | /
FC(F)(F)c1cccc(N2CCCCC2)c1 | 0 | / | / | 0 | / | / | / | /
CCOc1ccccc1OCCOc1ccccc1OC(C)C | 0 | -26 | -13 | -1 | -10 | 70 | / | /
CCN(CC)S(=O)(=O)c1ccc(Cl)c(NC(=O)COc2ccc3c(C)cc(=O)oc3c2)c1 | -1 | -13 | -1 | 0 | 2 | -40 | / | /
Cc1ccc(C)c(OCC(=O)Nc2nonc2NC(=O)COc2cc(C)ccc2C)c1 | 0 | 16 | -10 | 90* | -4 | 101* | 64 | 84*
Cc1ccsc1C(=O)N(CC(C)C)c1c(N)n(Cc2ccccc2)c(=O)[nH]c1=O | 0 | / | / | -2 | -1 | / | / | /
Cn1nc(-c2ccccc2)cc1NC(=O)Nc1ccc(C(C)(C)C)cc1 | -1 | -11 | / | 70* | 17* | 105* | 81* | 74*
Cn1c(=O)c(C(=O)Nc2ncccc2O)c(O)c2ccccc21 | -1 | -12 | -4 | 74* | -1 | 110* | 84* | -8 | MPTP abs DR=>100;MPTP counter DR=>80
O=C(NC(Nc1nc2ccc([N+](=O)[O-])cc2s1)(C(F)(F)F)C(F)(F)F)c1ccccc1Cl | 1 | 1 | 84 | 92* | 13* | 97* | 125* | 92*
N#C/C(=C/c1ccncc1)c1nc2ccccc2s1 | 0 | 2 | 13 | 2 | -2 | -41 | / | /
S=c1[nH]nc(C2CCCCC2)n1/N=C/C(Cl)=C\c1ccccc1 | 0 | -4 | 11 | 3 | -11 | 102* | 29 | /
CC1CCN(S(=O)(=O)c2ccc3c(c2)N(CC(=O)NCCCN2CCCCC2C)C(=O)CS3)CC1 (stereo not given) | -1 | / | / | -1 | -2 | / | / | /
O=C(Nc1nnc(-c2ccccc2Cl)o1)c1nc2ccccc2s1 | -1 | -1 | 14 | 96* | -11 | 99* | -9 | -9
COc1cc(C2Nc3ccccc3C(=O)N2c2ccccc2)c(Br)cc1OCC(=O)O (stereo not given) | -1 | -20 | -1 | -1 | -1 | 8 | / | /
Cc1cc(Cl)ccc1NC(=S)NCc1ccco1 | 0 | 7 | -1 | 2 | -3 | 2 | / | /
Cc1cccc2cc3c(nc12)SC(=NCC1CCCO1)N(Cc1ccco1)C3 (stereo not given) | -1 | -24 | 4 | 0 | -3 | 103* | 48 | /
OC(CN1CCN(c2cccc(C(F)(F)F)c2)CC1)c1c[nH]c2ccccc12 (stereo not given) | 0 | -10 | 27 | 53* | 0 | 97* | 47 | -22 | MPTP abs DR=>100;MPTP counter DR=72*
O=c1c2ccccc2nc(/C=C/c2ccccc2)n1CCCO | -2 | / | / | -1 | 0 | / | / | /
O=C(Nc1cccc(Cl)c1)Nc1ccnc(-c2cccnc2)n1 | 0 | -10 | -7 | 77* | 10 | 105* | 105* | 87*
O=C(/C=C/c1ccc2ccccc2n1)N1CCN(S(=O)(=O)c2ccc(F)cc2)CC1 | 1 | -27 | / | 1 | -2 | 34 | / | /
COc1ccc(NC(=O)c2cccc(Oc3ccc([N+](=O)[O-])cc3Cl)c2)cc1 | 0 | 7 | 44 | 38 | -28 | 21 | / | /
SMILES | Tb MetRS inh | EBV gp42 inh | WT yeast gro inh | MPTP inh | NR3A LBD binder | CHOP inhibitor | CHOP confirm | Rh123 counter | others
CCc1ccc(CN2CCC(Oc3ccc(C(=O)N4CCCCC4)cc3)CC2)cc1 | 0 | / | / | 2 | 1 | / | / | /
CSc1nc2nccc(/C=C\c3ccccc3)n2n1 | 0 | 13 | 22 | 3 | -3 | -6 | / | /
O=C(CCN1C(=O)/C(=C/c2ccccc2Cl)SC1=S)Nc1ccccn1 | 0 | / | / | 0 | -2 | / | / | /
Cc1cc2nc(-c3ccc(SCC(=O)N4CCc5ccccc54)nc3)[nH]c2cc1C | 0 | -31 | 18 | 9 | 25* | 107* | 26 | /
O=C(c1ccco1)N1CCN(c2c(-c3ccccc3)c3cc(Cl)ccc3[nH]c2=O)CC1 | 0 | -7 | 86* | 0 | -18 | 97* | 115* | /
Cc1cccc(NC(=O)C2(c3ccccc3)CC2(Cl)Cl)c1 (stereo not given) | -1 | -2 | 6 | 4 | -4 | 45 | / | /
c1cc2c(cc1C1CCCCC1)c1c3n2CCCNC3CCC1 (stereo not given) | -1 | 1 | 91 | 80* | 0 | / | -44 | -29
CC(C)N1CCc2c(sc(NC(=O)Cc3ccccc3)c2C(N)=O)C1 | 0 | / | / | 0 | -1 | / | / | /
